Where two headings read alike, the source gives them in different places.
Key:
[1] = tested on: OT, V1a, V1b, V2 receptors; details: cited from earlier work
[2] = tested on: OT, V1a, V1b, V2 receptors; details: cited from earlier work; remark: listed apart in the source
[3] = tested on: OT, V1a, V1b, V2 receptors; details: cited from earlier work; remark: listed apart in the source
[4] = Human serum stability assay; type: in vitro ADME
How it was run: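 Peptides were spiked into human serum. Aliquots were withdrawn at 1, 2, 3, 4, 12, 24 and 48 h and analysed by RP-HPLC and LCMS.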

rat V1aR = details: read-out: Ki at rat V1aR; ref Chini et al.([38]); cited from earlier work
human V1aR = details: read-out: Ki at human V1aR, cited from earlier work
human V2R = details: read-out: Ki at human V2R; ref Chini et al.([38]); cited from earlier work
rat V2R = details: read-out: Ki at rat V2R; ref Chini et al.([38]); cited from earlier work
mouse V2R = details: read-out: Ki at mouse V2R; ref Chini et al.([38]); cited from earlier work
human OTR = target: T1, human OTR (Homo sapiens, UniProt P30559); details: read-out: Ki at human OTR; ref Chini et al.([38]); cited from earlier work
T1 sequence (P30559 1-389): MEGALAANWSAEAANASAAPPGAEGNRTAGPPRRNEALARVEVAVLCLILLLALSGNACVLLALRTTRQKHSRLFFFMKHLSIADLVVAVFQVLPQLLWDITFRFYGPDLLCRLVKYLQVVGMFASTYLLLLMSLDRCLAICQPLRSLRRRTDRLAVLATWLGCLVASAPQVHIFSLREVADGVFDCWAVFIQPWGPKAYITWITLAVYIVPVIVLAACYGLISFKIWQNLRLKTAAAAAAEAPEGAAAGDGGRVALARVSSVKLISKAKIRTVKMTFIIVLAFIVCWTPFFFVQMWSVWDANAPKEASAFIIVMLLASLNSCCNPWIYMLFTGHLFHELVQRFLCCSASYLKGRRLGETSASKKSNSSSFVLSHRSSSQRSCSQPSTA

rat OTR = details: read-out: Ki at rat OTR; ref Chini et al.([38]); cited from earlier work
human V1bR = details: read-out: Ki at human V1bR; ref Chini et al.([38]); cited from earlier work
rat V1bR = details: read-out: Ki at rat V1bR; ref Chini et al.([38]); cited from earlier work
[5] = human, ref [37], [38], [41], [48], [49], [63], [96]–[99]
[6] = mouse, ref [37], [38], [41], [48], [49], [63], [96]–[99]
[7] = rat, ref [37], [38], [41], [48], [49], [63], [96]–[99]

N=C(N)NCCC[C@H](NC(=O)[C@@H]1CCCN1C(=O)[C@@H]1CSSC[C@H](N)C(=O)N[C@@H](Cc2ccc(O)cc2)C(=O)N[C@@H](Cc2ccccc2)C(=O)N[C@@H](CCC(N)=O)C(=O)N[C@@H](CC(N)=O)C(=O)N1)C(=O)NCC(N)=O [AVP, arginine-vasopressin]
Selectivity [1]: unselective
Selectivity [2]: unselective
Selectivity [3]: unselective

CC[C@H](C)[C@@H]1NC(=O)[C@H](Cc2ccc(O)cc2)NC(=O)[C@@H](N)CSSC[C@@H](C(=O)N2CCC[C@H]2C(=O)N[C@@H](CC(C)C)C(=O)NCC(N)=O)NC(=O)[C@H](CC(N)=O)NC(=O)[C@H](CCC(N)=O)NC1=O [OT, Oxytocin]
half-life [4]: 720 min

COc1ccc(S(=O)(=O)N2c3ccc(Cl)cc3[C@](O)(c3ccccc3Cl)[C@@H]2C(=O)N2CCC[C@H]2C(N)=O)cc1OC [SR49049]
Ki (rat V1aR): 2.2 nM

COc1ccc(S(=O)(=O)N2c3ccc(Cl)cc3[C@](O)(c3ccccc3Cl)[C@@H]2C(=O)N2CCC[C@H]2C(N)=O)cc1OC [SR49059]
Ki (human V1aR; ref Chini et al.([38])): 0.9 nM

CCOc1ccc2c(c1)C1(CCC(OCCN3CCOCC3)CC1)C(=O)N2S(=O)(=O)c1ccc(C(=O)NC(C)(C)C)cc1OC (stereo not shown) [SR121463]
Ki (human V2R): 4.1 nM
Ki (rat V2R): 1.5 nM
Ki (mouse V2R): 11.2 nM

CCN(Cc1cccnc1)C(=O)c1ccc(Cl)c(C2(C)C(=O)N(Cc3ccc(OC)cc3OC)c3ccc(Cl)cc32)c1 (stereo not shown) [SSR126768]
Ki (human OTR): 0.9 nM

Atosiban
Selectivity [1, 5]: V1a preference
Selectivity [2, 6]: OT selective
Selectivity [3, 7]: unselective

[Hmp1,Phe2,Ile3,Hgn4,Dab8]-VP [F-180]
Selectivity [1, 5]: V1a preference
Selectivity [3, 7]: unselective
Ki (human V1aR; ref Chini et al.([38])): 11.7 nM

[Phe2,Ile3,Hgn4,Orn(iPr)8]-VP [FE 202158]
Ki (human V1aR; selective agonist, ref [100], [101]): 4.4 nM

[Thr4,Gly7]-OT [T4G7-OT]
Selectivity [1, 5]: OT preference
Selectivity [2, 6]: OT selective
Selectivity [3, 7]: OT selective
Ki (rat OTR): 1 nM

d(CH2)5[D-Ile2,Ile4,Tyr9]-AVP
Ki (human V1aR; ref Chini et al.([38])): 3.7 nM

d(CH2)5[Tyr(Me)2]-AVP
Ki (rat V1aR): 0.7 nM

dDAVP
Ki (rat V2R): 0.3 nM

d[Cha4]-AVP
Selectivity [1, 5]: V1b selective
Selectivity [3, 7]: unselective
Ki (human V1bR): 1.2 nM

d[Leu4, Lys8]-VP
Ki (rat V1bR): 1.2 nM
